Bioassay records (PubChem)
KLK5 inh – inhibitors of human kallikrein 5 | Q9Y337 | recombinant hK5, fluorogenic AMC substrate cleavage | inhibition, % at 5 µM | 210,000 tested, 0.59% active;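 active = inhibition of 40% or more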
STAT3 activator – activators of IL-6 induced STAT3 signaling | 190,000 tested, 0.91% active | U3A cells, IL-6 STAT3-luciferase reporter, luminescence; 100% = signal with IL-6 EC80 alone | activation (% of control), % at 5.6 µM;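 active = activation above the screen-wide mean of compound activation plus 3 SD, cut at about 130% in these data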
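Material: STAT3-luciferase reporter U3A cells. Controls: IL-6-treated wells, 100% activation. Read-out: % activation versus median of IL-6-stimulated wells. Probe or stimulus: IL-6 stimulus at 33 ng/mL final. Timing: compound 1 h, then IL-6 6 h at 37 °C. Signal: reporter luminescence signal.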
FXIIa inh 1536 – factor XIIa (human) inhibition | purified FXIIa, Boc-QGR-AMC fluorogenic substrate, 2 h | inhibition, % at 5 µM | 220,000 tested, 0.3% active; in the data active = inhibition above about 40%
Target sequence (P00748 20-372 limits assumed): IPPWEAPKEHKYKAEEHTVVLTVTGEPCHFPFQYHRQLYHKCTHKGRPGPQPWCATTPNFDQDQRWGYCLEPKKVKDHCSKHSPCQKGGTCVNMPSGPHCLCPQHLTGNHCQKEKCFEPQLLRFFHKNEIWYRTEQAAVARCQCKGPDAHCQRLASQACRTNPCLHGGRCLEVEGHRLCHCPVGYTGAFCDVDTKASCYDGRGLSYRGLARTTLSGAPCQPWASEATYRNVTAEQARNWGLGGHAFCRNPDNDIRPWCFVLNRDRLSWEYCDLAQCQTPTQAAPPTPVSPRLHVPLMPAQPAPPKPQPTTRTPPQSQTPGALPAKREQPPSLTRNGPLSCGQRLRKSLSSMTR
Target sequence (P00748 373-615 limits assumed): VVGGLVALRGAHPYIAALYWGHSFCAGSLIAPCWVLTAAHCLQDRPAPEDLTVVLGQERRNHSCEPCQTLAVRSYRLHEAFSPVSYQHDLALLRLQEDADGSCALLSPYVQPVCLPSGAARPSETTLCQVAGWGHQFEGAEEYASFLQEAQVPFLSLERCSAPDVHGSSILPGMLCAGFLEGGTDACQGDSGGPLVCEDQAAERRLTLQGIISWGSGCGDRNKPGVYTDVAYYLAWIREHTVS
thrombin 1536 – blocks human thrombin protease activity | P00734 | alpha-thrombin, Boc-VPR-AMC fluorogenic substrate cleavage | inhibition, % at 5 µM | 220,000 tested, 0.26% active | AID 1046;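 active = inhibition at or above 40%; inactive = inhibition below 40%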
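Material: Human alpha-thrombin protein | Buffer or medium: pH 7.5 Tris-saline with Tween 20 | Reagent: Boc-VPR-AMC substrate, 15 µM final | Schedule: Reaction at ambient temperature | Detection: AMC fluorescence at 355 nm excitation and 460 nm emission | Evaluation: Percent inhibition scaled between no-compound controls and no-enzyme blanks | Controls: no-compound enzyme wells and no-enzyme blanks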
AHR activator – activators of human aryl hydrocarbon receptor; activation, % at 5 µM; AHR-responsive luciferase reporter cells, luminescence; 320,000 tested, 2.5% active; in the data active = activation above about 47%
FXIa inh 1536 – inhibitors of human coagulation factor XIa. P03951. purified FXIa, Boc-Glu-Ala-Arg-AMC fluorogenic substrate. inhibition, % at 5 µM. 220,000 tested, 0.14% active;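 active = inhibition of at least 40%; inactive = inhibition below 40%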;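 also: fluorescence of freed AMC excited at 355 nm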
Numbers stand for hits; i = inactive; nt = no result given. Only some compounds are listed: those with a hit (about 3.5% of all), similar ones and a draw of the others.

SMILES	KLK5 inh	STAT3 activator	FXIIa inh 1536	thrombin 1536	AHR activator	FXIa inh 1536
CC(C)CN(C(=O)COC(=O)CNC(=O)c1ccccc1)c1c(N)n(Cc2ccccc2)c(=O)[nH]c1=O	nt	nt	nt	nt	i	nt
Cn1cc(C(=O)N/N=C/c2ccc([N+](=O)[O-])cc2)c2ccccc21	i	nt	i	i	i	i
O=C(Nc1ccc2c(c1)OCO2)C1CCCN1C(=O)Nc1ccccc1 (stereo unspecified)	nt	nt	nt	nt	i	nt
C=CCn1c(SCC(=O)NCC2CCCO2)nc2c([nH]c3ccccc32)c1=O (stereo unspecified)	nt	nt	nt	nt	55	nt
COc1ccc(C2C3=C(CCCC3=O)Nc3c(-c4ccccc4)c(C)nn32)cc1 (stereo unspecified)	i	i	i	i	i	i
C[C@H](CO)N1C[C@H](C)[C@@H](CN(C)S(=O)(=O)c2cccs2)Oc2c(NC(=O)CCC(F)(F)F)cccc2C1=O	nt	nt	nt	nt	i	nt
COc1ccc(C2COC(=O)C2=N)c(NC(=O)c2ccc(Cl)cc2)c1 (stereo unspecified)	i	i	i	i	75.8	i
COc1ccccc1-n1c(SCC(=O)Nc2cc(C)on2)nc2c([nH]c3ccccc32)c1=O	nt	nt	nt	nt	68	nt
O=C(Cc1nnc(NC(=O)c2ccccc2)s1)N/N=C/c1ccc(O)cc1	nt	nt	nt	nt	i	nt
CCN1CCN(CCOc2cccc(Oc3ccccc3)c2)CC1	i	i	i	i	i	i
Nc1ccc(N2CCOCC2)cc1C(F)(F)F	i	i	i	i	i	i
O=C(NCc1ccccc1)c1nc(-c2cccs2)no1	i	i	i	44.5	i	i
COc1ccc(/C=N/NC(=O)CCn2cnc3ccccc32)cc1	41	nt	40	i	i	41
c1ccc(Cc2nn3c(C4COc5ccccc5O4)nnc3s2)cc1 (stereo unspecified)	i	135	i	i	i	i
CCc1cccc(CC)c1NC(=S)/C(=C(\[O-])c1ccc(Cl)s1)[n+]1ccccc1	i	i	i	i	i	i
CCCC/C(O)=N\S(=O)(=O)c1ccc(N=NN(C)C)cc1	69.8	i	i	i	i	i
Cc1ccc(CSc2nnc(-c3ccncc3)n2CC2CCCO2)cc1 (stereo unspecified)	81	i	i	i	i	i
N#CCCN/N=C(/Cc1nc2ccccc2[nH]1)c1ccc(Cl)cc1	i	i	i	i	48	i
COc1ccc(N2CCCCn3c2nc2c3c(=O)n(C)c(=O)n2C)cc1	i	i	i	i	i	i
C[C@H](CO)N1C[C@H](C)[C@@H](CN(C)S(=O)(=O)c2ccccc2)Oc2c(NC(=O)CCC(F)(F)F)cccc2C1=O	nt	nt	nt	nt	i	nt
Cc1ccc(C(=O)N2CCN(c3ncccn3)CC2)o1	i	i	i	i	i	i
Cc1cccnc1Nc1nc(-c2ccccc2)cs1	nt	nt	nt	nt	55	nt
COC(=O)c1oc2ccccc2c1NC(=O)CN1CCCC1	i	i	i	i	54.0	i
CCc1c(C)nc(N2CCN(c3ccc(OC)cc3)CC2)[nH]c1=O	nt	nt	nt	nt	i	nt
O=c1oc2ccc3ccccc3c2cc1-c1nnc(-c2ccccc2)o1	i	i	i	i	i	i
SMILES	KLK5 inh	STAT3 activator	FXIIa inh 1536	thrombin 1536	AHR activator	FXIa inh 1536
CC(=O)NC1C(=O)N(C)c2ccc(Br)cc21 (stereo unspecified)	45.1	i	i	i	i	i
Cc1onc(-c2ccccc2)c1C(=O)OCC(=O)Nc1ccc2c(c1)OCO2	i	i	i	i	i	i
COCC(=O)NNC(=O)c1ccccc1OC	i	135	i	i	i	i
O=C(c1ccc(COc2ccccc2Br)o1)N1CCN(c2ccccn2)CC1	49.8	i	i	i	i	i
O=c1oc2ccc3ccccc3c2cc1-c1nnc(-c2cccs2)o1	i	i	i	i	52.3	i
Cc1ccc(C(=O)NC(=S)Nc2cccc3nsnc23)cc1	i	i	i	i	i	i
CC(CN1C(C)CCCC1C)OC(=O)c1ccc(Cl)cc1Cl (stereo unspecified)	i	i	45	i	i	i
CCN1CCN(c2c(/C=C3\SC(=S)N(Cc4ccco4)C3=O)c(C)c(C#N)c(=O)n2C)CC1	i	nt	i	i	i	i
Cc1cccnc1Nc1nc(-c2ccc(O)cc2O)cs1	i	i	i	i	61	i
Cc1ccc(NC(=O)C2C3C=CC4(O3)C2C(=O)N(CCCN2CCCCC2)C4C(=O)NC2CCCCC2)cc1C (stereo unspecified)	nt	nt	nt	nt	i	nt
COc1cc(OC)cc(OC(=O)C2CCN(C(=O)c3ccc(Cl)cc3)CC2)c1	nt	nt	nt	nt	i	nt
O=S(=O)(Nc1cccc(-c2nc3cccnc3s2)c1)c1ccc2c(c1)CCCC2	i	i	i	i	i	i
COc1ccccc1N1CCN(/N=C/c2cc([N+](=O)[O-])ccc2Cl)CC1	i	i	i	i	i	i
CC(C)CC(NS(=O)(=O)c1cccc(C(=O)O)c1)C(=O)O (stereo unspecified)	i	i	i	i	i	i
CCOc1ccc(CSCCNC(=S)Nc2ccccc2)cc1	50.7	i	i	i	i	i
CCc1nnc(NC(=O)CCC(=O)N2CCCC2)s1	54.2	i	i	42.2	i	i
O=c1cccc2n1Cc1cc3ccccc3nc1-2	i	i	i	i	58.0	i
Brc1ccc(Oc2nsnc2N2CCOCC2)cc1	i	i	i	i	56	i
O=C1NC(NS(=O)(=O)c2ccccc2)(C(F)(F)F)C(=O)N1Cc1ccccc1 (stereo unspecified)	nt	nt	nt	nt	i	nt
COc1ccc(-c2coc3cc(O)ccc3c2=O)cc1OC	43	i	i	i	i	i
Cc1cccc(OCC(=O)N/N=C/c2ccccc2C(=O)O)c1	41.9	i	i	i	i	43.1
Cc1ncc(CO)c(/C=N/NC(=S)Nc2cccc(Cl)c2)c1O	i	i	i	i	54.5	i
CC1CN(c2nnnn2-c2ccccc2)CC(C)O1 (stereo unspecified)	67	i	i	i	i	i
COc1ccccc1C(=O)NNC(=O)c1ccc(Br)o1	nt	nt	nt	nt	55	nt
CC(C)C(NS(=O)(=O)c1ccccc1)C(=O)OCc1cc([N+](=O)[O-])cc2c1OCOC2 (stereo unspecified)	i	i	i	48.2	i	i
SMILES	KLK5 inh	STAT3 activator	FXIIa inh 1536	thrombin 1536	AHR activator	FXIa inh 1536
O=C(N/N=C/c1ccc2cccc(OCc3ccccc3)c2n1)c1ccc(Br)cc1	i	i	i	i	68.6	i
O=C(Nc1ccc(N2CCN(C(=O)c3ccco3)CC2)c(Cl)c1)c1cccs1	i	i	i	i	i	i
Nc1c(C(=O)N2CCCCC2)sc2nc3c(cc12)CCCC3	nt	nt	nt	nt	i	nt
COc1ccc(OCC(=O)NNC(=O)C(=O)N2CCCC2)cc1	i	i	i	i	i	i
COc1ccc(Cc2noc(CN3CCN(Cc4csc(C)n4)CC3)n2)cc1OC	nt	i	i	i	i	i
CCOC(=O)Cc1nc(-c2cccc(C(F)(F)F)c2)no1	i	i	i	i	i	i
C/C(=N\NC(=O)c1cc2c(s1)CCC(C)C2)c1ccncc1 (stereo unspecified)	i	i	i	i	56	i
COc1ccc(S(=O)(=O)n2nc(OC(=O)c3cccs3)cc2N)cc1	78	i	i	i	i	i
CCn1c(SCC(=O)Nc2cccc(C)c2)nc2nc3c(cc2c1=O)COC(C)(C)C3	i	nt	i	i	i	i
CC1=CC2=NC(=O)/C(=C\c3ccc(-c4cccc(Cl)c4)o3)C(=N)N2O1	i	i	i	i	69.9	i
